For the first experiment, the target named is CDK8/Cyclin C (Homo sapiens, UniProt P49336). The experiment can be described thus: Inhibition of Alexa fluor 647 labeled kinase tracer binding to human CDK8/cyclin C incubated for 1 hr by FRET based LanthaScreen Eu-Kinase binding assay. Type of experiment: protein-complex assay. (In general: In TR-FRET formats the signal depends on donor and acceptor labels being close together.)
CDK8/Cyclin C, sequence (P49336 whole entry): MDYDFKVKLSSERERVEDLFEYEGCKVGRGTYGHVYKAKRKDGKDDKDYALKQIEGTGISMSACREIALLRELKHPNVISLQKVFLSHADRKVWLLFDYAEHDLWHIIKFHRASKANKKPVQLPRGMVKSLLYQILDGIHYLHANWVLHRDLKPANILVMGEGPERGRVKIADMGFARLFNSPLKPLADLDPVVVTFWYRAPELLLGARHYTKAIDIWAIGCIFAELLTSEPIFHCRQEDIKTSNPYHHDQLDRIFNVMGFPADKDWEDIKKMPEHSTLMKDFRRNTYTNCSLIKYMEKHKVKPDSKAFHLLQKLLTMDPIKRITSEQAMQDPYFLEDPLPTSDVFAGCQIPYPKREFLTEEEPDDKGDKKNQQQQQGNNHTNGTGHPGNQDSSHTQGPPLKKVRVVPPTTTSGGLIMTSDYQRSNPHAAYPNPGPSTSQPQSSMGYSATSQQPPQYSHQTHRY
CDK8/Cyclin C, sequence (P24863 whole entry, further chain): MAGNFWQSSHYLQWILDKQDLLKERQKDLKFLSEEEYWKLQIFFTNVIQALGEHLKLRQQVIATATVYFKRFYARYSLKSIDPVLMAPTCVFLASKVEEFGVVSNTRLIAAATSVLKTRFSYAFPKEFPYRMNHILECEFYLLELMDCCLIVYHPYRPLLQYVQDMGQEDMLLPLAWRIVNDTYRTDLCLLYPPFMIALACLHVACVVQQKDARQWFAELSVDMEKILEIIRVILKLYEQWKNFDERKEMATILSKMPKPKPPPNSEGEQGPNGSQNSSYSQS
Consider `CCOc1ccc(C(=O)Oc2cncc(-c3cnn(-c4ccccc4)c3)c2)cc1`, for which the half-maximal inhibitory concentration (IC50) (commonly the point on the concentration scale where inhibition reaches its midpoint) was above 25000 nM.

`CCOc1ccc(C(=O)Oc2cnccc2-c2cnn(-c3ccccc3)c2)cc1` returned an IC50 of 6.4 nM.

`CCOc1ccc(C(=O)Oc2cnccc2C2CCN(c3ccccc3)CC2)cc1` displayed an IC50 of 144 nM.

Molecule `CCOc1ccc(C(=O)Oc2cncc(C3CCN(c4ccccc4)CC3)c2)cc1` registered a half-maximal inhibitory concentration (IC50) above 25000 nM.

In turn, `CCOc1ccc(C(=O)Oc2cccnc2)cc1` came in with an IC50 of 377 nM.

`CCOc1ccc(C(=O)Oc2cnccc2NC(=O)Nc2ccccc2)cc1` returned an IC50 of 355 nM.

`CCOc1ccc(C(=O)Oc2cncc(NC(=O)Nc3ccccc3)c2)cc1` had an IC50 above 25000 nM.

The target of another experiment is CDK8/Cyclin C (Homo sapiens) (UniProt P49336+P24863). The experiment in a line: Inhibition of Alexa fluor 647 labeled kinase tracer binding to human CDK8/cyclin C at 10 uM incubated for 1 hr by FRET based LanthaScreen Eu-Kinase binding assay relative to control. Type of experiment: protein-complex assay. The essentials: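 Tagged CDK8/CyclinC (5 nM final) with biotin anti-His antibody and Eu-streptavidin; competitor at 10 μM; Alexa Fluor 647 tracer 236 (Kd 8 nM) at 10 nM final. Buffer: HEPES 50 mM pH 7.5, MgCl2 10 mM, EGTA 1 mM, Brij-35 0.01%. Incubated 1 h at room temperature. TR-FRET read with excitation at 337 nm and emission at 665/620 nm. Mean ± SEM of two independent experiments.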
`Cc1ccc(SC(C)C(=O)NCc2cccnc2)cc1` (stereo not drawn): the inhibition (commonly the drop in the measured response relative to a control, in per cent) is above 50%.

`c1ccc(COc2ccc(OCc3ccccn3)cc2)nc1` came in with an inhibition above 50%.

For the molecule `COc1ccc(OC(=O)c2cccnc2)cc1`, the inhibition was above 50%.

In the case of `CCOc1ccc(C(=O)Oc2cccnc2)cc1`, the inhibition was above 50%.

On to `O=C(Nc1ccncc1)c1ccncc1`, for which the inhibition is above 50%.

Consider `COc1ccc(C(O)Cc2cccnc2)cc1` (stereo not drawn), for which the inhibition is above 50%.
